Assay results published in ChEMBL document CHEMBL5303300, “EUbOPEN Chemogenomics Library - Multiplex” (2023).
Several values for one entry are separate records, joined by “and”; a condition that tells them apart may be missing. Equal entries are not always repeated.

Test system: U2OS
Assay: Multiplex assay against U2OS
Format: toxicity, cell-based
Conditions: human, number of replicates 2
Procedure, shortened: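 Hoechst33342, BioTracker Green Microtubule Cytoskeleton Dye, MitoTracker Red and Annexin V Alexa Fluor 680 were added to live cells at seeding, and imaging on a CQ1 microscope at 37°C and 5% CO2 followed compound addition. Gating by CellPathfinder machine learning separated cells into Hoechst high-intensity objects or normal cells, then normal cells into healthy, pyknosed or fragmented nuclei, then pyknosed cells into mitotic or apoptotic. Per cents of healthy-nucleus cells are reported for the tubulin, mitochondrial-mass and membrane-permeability phenotypes.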

[1] = 12 h, 1 µM, compound concentration 1 uM
[2] = 12 h, 10 µM, compound concentration 10 uM
[3] = 24 h, 1 µM, compound concentration 1 uM
[4] = 24 h, 10 µM, compound concentration 10 uM
[5] = 48 h, 1 µM, compound concentration 1 uM
[6] = 48 h, 10 µM, compound concentration 10 uM

## O=C(NCc1ccc(F)cc1)N1CCN2C(=O)OC(c3ccccc3)(c3ccccc3)C2C1 (centres undefined)
[1]
  Population Apoptotic (%): 80% and 46%
  Population Fragmented Nuclei (%): 11% and 2%
  Population Healthy Nuclei (%): 69% and 86%
  Population Hoechst High Intensity Objects (%): 3% and 0%
  Population Membrane Permeable-Phenotype (%): 0% and 3%
  Population Mitochondria Different-Phenotype (%): 0% and 1%
  Population Mitotic Cells (%): 20% and 53%
  Population Normal (%): 96% and 100%
  Population Pyknosed Nuclei (%): 19% and 10%
  Population Tubulin-Different-Phenotype (%): 61% and 62%
[2]
  Population Apoptotic (%): 62% and 43%
  Population Fragmented Nuclei (%): 7% and 4%
  Population Healthy Nuclei (%): 71% and 86%
  Population Hoechst High Intensity Objects (%): 0%
  Population Membrane Permeable-Phenotype (%): 22% and 24%
  Population Mitochondria Different-Phenotype (%): 22% and 17%
  Population Mitotic Cells (%): 37% and 56%
  Population Normal (%): 100% and 99%
  Population Pyknosed Nuclei (%): 21% and 9%
  Population Tubulin-Different-Phenotype (%): 88% and 60%
[3]
  Population Apoptotic (%): 47% and 81%
  Population Fragmented Nuclei (%): 2% and 8%
  Population Healthy Nuclei (%): 88% and 58%
  Population Hoechst High Intensity Objects (%): 0% and 2%
  Population Membrane Permeable-Phenotype (%): 2% and 5%
  Population Mitochondria Different-Phenotype (%): 0%
  Population Mitotic Cells (%): 52% and 18%
  Population Normal (%): 100% and 97%
  Population Tubulin-Different-Phenotype (%): 72% and 45%
[4]
  Population Apoptotic (%): 75% and 72%
  Population Fragmented Nuclei (%): 2% and 6%
  Population Healthy Nuclei (%): 64% and 78%
  Population Hoechst High Intensity Objects (%): 0%
  Population Membrane Permeable-Phenotype (%): 37% and 16%
  Population Mitochondria Different-Phenotype (%): 45% and 36%
  Population Mitotic Cells (%): 25% and 28%
  Population Normal (%): 100%
  Population Pyknosed Nuclei (%): 32% and 15%
  Population Tubulin-Different-Phenotype (%): 83% and 53%
[5]
  Population Apoptotic (%): 37% and 90%
  Population Healthy Nuclei (%): 90% and 62%
  Population Hoechst High Intensity Objects (%): 0% and 1%
  Population Membrane Permeable-Phenotype (%): 1% and 9%
  Population Mitochondria Different-Phenotype (%): 0%
  Population Normal (%): 100% and 98%
  Population Pyknosed Nuclei (%): 6% and 18%
  Population Tubulin-Different-Phenotype (%): 86% and 48%
[6]
  Population Apoptotic (%): 75% and 73%
  Population Fragmented Nuclei (%): 7% and 5%
  Population Healthy Nuclei (%): 57% and 75%
  Population Hoechst High Intensity Objects (%): 0%
  Population Membrane Permeable-Phenotype (%): 12% and 20%
  Population Mitochondria Different-Phenotype (%): 37% and 19%
  Population Mitotic Cells (%): 25% and 26%
  Population Normal (%): 100%
  Population Pyknosed Nuclei (%): 35% and 18%
  Population Tubulin-Different-Phenotype (%): 68% and 42%

## CNC(=O)c1c(F)cccc1Nc1nc(Nc2cc3c(cc2OC)CCN3C(=O)CN(C)C)nc2[nH]ccc12
[1]
  Population Apoptotic (%): 57% and 62%
  Population Healthy Nuclei (%): 60% and 80%
  Population Hoechst High Intensity Objects (%): 0%
  Population Membrane Permeable-Phenotype (%): 0% and 7%
  Population Mitochondria Different-Phenotype (%): 0% and 8%
  Population Mitotic Cells (%): 42% and 37%
  Population Normal (%): 100%
  Population Pyknosed Nuclei (%): 13% and 15%
  Population Tubulin-Different-Phenotype (%): 80% and 46%
[2]
  Population Apoptotic (%): 46% and 60%
  Population Healthy Nuclei (%): 33% and 35%
  Population Hoechst High Intensity Objects (%): 0% and 2%
  Population Mitotic Cells (%): 53% and 39%
  Population Normal (%): 100% and 97%
  Population Tubulin-Different-Phenotype (%): 57% and 75%
  Total Cell Count: 815 and 281
[3]
  Population Apoptotic (%): 46% and 59%
  Population Healthy Nuclei (%): 55% and 80%
  Population Hoechst High Intensity Objects (%): 0%
  Population Membrane Permeable-Phenotype (%): 0% and 3%
  Population Mitochondria Different-Phenotype (%): 0% and 7%
  Population Mitotic Cells (%): 53% and 40%
  Population Normal (%): 100%
  Population Pyknosed Nuclei (%): 25% and 15%
  Population Tubulin-Different-Phenotype (%): 87% and 50%
[4]
  Population Apoptotic (%): 72% and 83%
  Population Healthy Nuclei (%): 32% and 23%
  Population Hoechst High Intensity Objects (%): 0% and 1%
  Population Mitotic Cells (%): 27% and 16%
  Population Normal (%): 100% and 98%
  Population Tubulin-Different-Phenotype (%): 62% and 78%
[5]
  Population Apoptotic (%): 72% and 78%
  Population Healthy Nuclei (%): 61% and 82%
  Population Hoechst High Intensity Objects (%): 1% and 0%
  Population Membrane Permeable-Phenotype (%): 2% and 4%
  Population Mitochondria Different-Phenotype (%): 2% and 5%
  Population Mitotic Cells (%): 27% and 22%
  Population Normal (%): 98% and 100%
  Population Pyknosed Nuclei (%): 23% and 14%
  Population Tubulin-Different-Phenotype (%): 91% and 62%
[6]
  Population Apoptotic (%): 95% and 94%
  Population Hoechst High Intensity Objects (%): 0% and 1%
  Population Mitotic Cells (%): 4% and 5%
  Population Normal (%): 100% and 98%
  Population Tubulin-Different-Phenotype (%): 64% and 80%

## COc1ncc(-c2cc(-c3ncc(CN4C[C@@H](C)O[C@@H](C)C4)o3)c3cn[nH]c3c2)cc1NS(C)(=O)=O
[1]
  Population Apoptotic (%): 66% and 57%
  Population Fragmented Nuclei (%): 3% and 13%
  Population Healthy Nuclei (%): 85% and 69%
  Population Hoechst High Intensity Objects (%): 0%
  Population Membrane Permeable-Phenotype (%): 1% and 0%
  Population Mitochondria Different-Phenotype (%): 0%
  Population Mitotic Cells (%): 33% and 42%
  Population Normal (%): 99% and 100%
  Population Pyknosed Nuclei (%): 11% and 16%
  Population Tubulin-Different-Phenotype (%): 84% and 43%
[2]
  Population Apoptotic (%): 50% and 64%
  Population Healthy Nuclei (%): 68% and 77%
  Population Hoechst High Intensity Objects (%): 0%
  Population Membrane Permeable-Phenotype (%): 12% and 10%
  Population Mitochondria Different-Phenotype (%): 0% and 5%
  Population Mitotic Cells (%): 50% and 35%
  Population Normal (%): 100% and 99%
  Population Pyknosed Nuclei (%): 10% and 18%
  Population Tubulin-Different-Phenotype (%): 48% and 45%
[3]
  Population Apoptotic (%): 65% and 87%
  Population Fragmented Nuclei (%): 1% and 9%
  Population Healthy Nuclei (%): 87% and 75%
  Population Hoechst High Intensity Objects (%): 0%
  Population Membrane Permeable-Phenotype (%): 1% and 0%
  Population Mitochondria Different-Phenotype (%): 0%
  Population Mitotic Cells (%): 34% and 12%
  Population Normal (%): 99% and 100%
  Population Pyknosed Nuclei (%): 10% and 15%
  Population Tubulin-Different-Phenotype (%): 82% and 47%
[4]
  Population Apoptotic (%): 64% and 74%
  Population Healthy Nuclei (%): 49% and 69%
  Population Hoechst High Intensity Objects (%): 0%
  Population Membrane Permeable-Phenotype (%): 0% and 8%
  Population Mitochondria Different-Phenotype (%): 7% and 9%
  Population Mitotic Cells (%): 35% and 25%
  Population Normal (%): 100%
  Population Pyknosed Nuclei (%): 26% and 23%
  Population Tubulin-Different-Phenotype (%): 76% and 49%
[5]
  Population Apoptotic (%): 65% and 69%
  Population Fragmented Nuclei (%): 2% and 7%
  Population Healthy Nuclei (%): 87% and 72%
  Population Hoechst High Intensity Objects (%): 0%
  Population Membrane Permeable-Phenotype (%): 1% and 0%
  Population Mitochondria Different-Phenotype (%): 0%
  Population Mitotic Cells (%): 34% and 30%
  Population Normal (%): 99% and 100%
  Population Pyknosed Nuclei (%): 10% and 19%
  Population Tubulin-Different-Phenotype (%): 81% and 43%
[6]
  Population Apoptotic (%): 76% and 81%
  Population Healthy Nuclei (%): 55% and 62%
  Population Hoechst High Intensity Objects (%): 0%
  Population Membrane Permeable-Phenotype (%): 7% and 8%
  Population Mitochondria Different-Phenotype (%): 10% and 12%
  Population Mitotic Cells (%): 23% and 18%
  Population Normal (%): 100%
  Population Pyknosed Nuclei (%): 25% and 30%
  Population Tubulin-Different-Phenotype (%): 63% and 50%

## C=CC(=O)Nc1ccc2[nH]c(=O)n(C3CCN(Cc4ccc(-c5ccc6c(c5)NC(=O)CO6)cc4)CC3)c2c1 [RL2578]
[1]
  Population Fragmented Nuclei (%): 5% and 4%
  Population Healthy Nuclei (%): 66% and 83%
  Population Hoechst High Intensity Objects (%): 0%
  Population Mitochondria Different-Phenotype (%): 4% and 0%
  Population Normal (%): 100%
  Population Pyknosed Nuclei (%): 27% and 11%
  Population Tubulin-Different-Phenotype (%): 58% and 84%
[2]
  Population Apoptotic (%): 66%
  Population Fragmented Nuclei (%): 18% and 9%
  Population Healthy Nuclei (%): 57% and 80%
  Population Hoechst High Intensity Objects (%): 0%
  Population Membrane Permeable-Phenotype (%): 13% and 7%
  Population Mitochondria Different-Phenotype (%): 13% and 30%
  Population Mitotic Cells (%): 33%
  Population Normal (%): 100%
  Population Pyknosed Nuclei (%): 23% and 9%
  Population Tubulin-Different-Phenotype (%): 31% and 46%
[3]
  Population Apoptotic (%): 85% and 74%
  Population Fragmented Nuclei (%): 8% and 4%
  Population Healthy Nuclei (%): 75% and 86%
  Population Hoechst High Intensity Objects (%): 0%
  Population Membrane Permeable-Phenotype (%): 11% and 1%
  Population Mitochondria Different-Phenotype (%): 8% and 2%
  Population Mitotic Cells (%): 14% and 25%
  Population Normal (%): 100%
  Population Pyknosed Nuclei (%): 15% and 9%
  Population Tubulin-Different-Phenotype (%): 76% and 87%
[4]
  Population Apoptotic (%): 61% and 54%
  Population Fragmented Nuclei (%): 9% and 8%
  Population Healthy Nuclei (%): 54% and 78%
  Population Hoechst High Intensity Objects (%): 1% and 0%
  Population Membrane Permeable-Phenotype (%): 0% and 5%
  Population Mitotic Cells (%): 38% and 45%
  Population Normal (%): 98% and 99%
  Population Pyknosed Nuclei (%): 35% and 12%
  Population Tubulin-Different-Phenotype (%): 39% and 47%
[5]
  Population Apoptotic (%): 83% and 70%
  Population Healthy Nuclei (%): 68% and 90%
  Population Hoechst High Intensity Objects (%): 0%
  Population Membrane Permeable-Phenotype (%): 8% and 0%
  Population Mitochondria Different-Phenotype (%): 4% and 0%
  Population Mitotic Cells (%): 16% and 30%
  Population Normal (%): 100%
  Population Pyknosed Nuclei (%): 16% and 6%
  Population Tubulin-Different-Phenotype (%): 80% and 84%
[6]
  Population Apoptotic (%): 76% and 68%
  Population Fragmented Nuclei (%): 13% and 10%
  Population Healthy Nuclei (%): 53% and 70%
  Population Hoechst High Intensity Objects (%): 0% and 1%
  Population Membrane Permeable-Phenotype (%): 10% and 5%
  Population Mitochondria Different-Phenotype (%): 7% and 18%
  Population Mitotic Cells (%): 23% and 31%
  Population Normal (%): 100% and 98%
  Population Pyknosed Nuclei (%): 32% and 19%
  Population Tubulin-Different-Phenotype (%): 71% and 59%
